Reference: ChEMBL document CHEMBL1151796, “Novel anticancer agents, kayeassamins C-I from the flower of Kayea assamica of Myanmar” (2008)

Legend:
PANC-1 [1] = assay: Cytotoxicity against human PANC1 cells in nutrient-deprived condition; assay type: functional
Summary of the method: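 PANC-1 cells seeded at 2×10^4 per well, grown 24 h in DMEM at 37 °C, 5% CO₂, PBS-washed, then switched to nutrient-deprived medium (NDM) or DMEM with serial dilutions of pure compounds (1–256 µM). Incubated 24 h, washed, then 2 h with DMEM containing 10% WST-8 and read at 450 nm. Endpoint reported as PC₁₀₀.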

PANC-1 [2] = assay: Cytotoxicity against human PANC1 cells in nutrient-deprived condition assessed as complete preferential cell death at 1 uM; assay type: functional, cell-based; settings: TDE = time-dependent effect
Summary of the method: (§1)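 PANC-1 cells (2×10^4 per well, 24 h preculture in DMEM, 37 °C, 5% CO₂) were PBS-washed and exposed in NDM or DMEM for 3, 6, 9, 12 and 24 h. Morphology was checked by phase-contrast microscopy at 20×. Cells were then washed and given 2 h of 10% WST-8 in DMEM, with absorbance read at 450 nm. Viability was taken from the mean of three wells.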

PANC-1 [3] = assay: Cytotoxicity against human PANC1 cells in nutrient-deprived condition assessed as preferential cell death within 3 hrs; assay type: functional, cell-based; summary of the method: as §1

CCCC(=O)c1c2c(c3oc(=O)cc(CCC)c3c1O)CC(C(C)(C)O)O2 (stereo not given)
Cytotoxicity (PANC-1 [1]): 64 µM

CC[C@H](O)c1cc(=O)oc2c(C(=O)CC(C)C)c(O)c3c(c12)OC(C)(C)C=C3
Cytotoxicity (PANC-1 [1]): 32 µM

CCCC(=O)c1c(O)c(CC=C(C)C)c2oc(=O)cc(CCC)c2c1O
Cytotoxicity (PANC-1 [1]): 2 µM

CCCC(=O)c1c(O)c(CC=C(C)C)c(O)c2c(-c3ccccc3)cc(=O)oc12
Cytotoxicity (PANC-1 [1]): 8 µM

CCCC(=O)c1c2c(c3oc(=O)cc(-c4ccccc4)c3c1O)C=CC(C)(C)O2
Cytotoxicity (PANC-1 [1]): >256 µM

COc1cc(C[C@H]2C(=O)OC[C@@H]2Cc2ccc(OC)c(OC)c2)ccc1O [ARCTIGENIN]
Cytotoxicity (PANC-1 [1]): 1 µM

CCCC(=O)c1c(O)c(C/C=C(\C)CCC=C(C)C)c(O)c2c([C@@H](O)CC)cc(=O)oc12 [KAYEASSAMIN A]
Cytotoxicity (PANC-1 [1]): 1 µM

CCCC(=O)c1c(O)c(C/C=C(\C)CCC=C(C)C)c2oc(=O)cc([C@@H](O)CC)c2c1O [KAYEASSAMIN B]
Cytotoxicity (PANC-1 [1]): 1 µM

CCC(C)C(=O)c1c(O)c(C/C=C(\C)CCC=C(C)C)c2oc(=O)cc([C@@H](O)CC)c2c1O (stereo not given in full) [KAYEASSAMIN C]
Cytotoxicity (PANC-1 [1]): 4 µM

CC[C@H](O)c1cc(=O)oc2c(C/C=C(\C)CCC=C(C)C)c(O)c(C(=O)CC(C)C)c(O)c12 [KAYEASSAMIN D]
Cytotoxicity (PANC-1 [1]): 1 µM | Activity (PANC-1 [2]): tde

CCCC(=O)c1c(O)c(CC=C(C)C)c2oc(=O)cc([C@@H](O)CC)c2c1O [KAYEASSAMIN E]
Cytotoxicity (PANC-1 [1]): 1 µM | Activity (PANC-1 [3]): Dose-dependent effect

CCC(C)C(=O)c1c(O)c(CC=C(C)C)c2oc(=O)cc([C@@H](O)CC)c2c1O (stereo not given in full) [KAYEASSAMIN F]
Cytotoxicity (PANC-1 [1]): 2 µM

CC[C@H](O)c1cc(=O)oc2c(CC=C(C)C)c(O)c(C(=O)CC(C)C)c(O)c12 [KAYEASSAMIN G]
Cytotoxicity (PANC-1 [1]): 1 µM | Activity (PANC-1 [3]; TDE = time-dependent effect): tde

CCCC(=O)c1c(O)c(CC=C(C)C)c2oc(=O)cc3c2c1OC(C)C3 (stereo not given) [KAYEASSAMIN H]
Cytotoxicity (PANC-1 [1]): 64 µM

CCCC(=O)c1c(O)c2c(c3c([C@@H](O)CC)cc(=O)oc13)OC(C)(CCC=C(C)C)C=C2 (stereo not given in full) [KAYEASSAMIN I]
Cytotoxicity (PANC-1 [1]): 64 µM

CCCC(=O)c1c(O)c(CC=C(C)C)c2oc(=O)cc(-c3ccccc3)c2c1O [MAMMEA A/AC]
Cytotoxicity (PANC-1 [1]): 16 µM

CC(C)CC(=O)c1c2c(c3oc(=O)cc(-c4ccccc4)c3c1O)C=CC(C)(C)O2 [MAMMEIGIN]
Cytotoxicity (PANC-1 [1]): 32 µM
